# STK33 kinase inh – blocks human STK33 kinase activity; inhibition, % at 10 µM; purified STK33, MBP phosphorylation, ADP-Glo luminescence; hit rate 0.073% among 320,000; Q9BYT3;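 active = inhibition at or above 25%, using the most active replicate where run in duplicate; inactive = inhibition below 25%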
# Target sequence (Q9BYT3 whole entry, looked up): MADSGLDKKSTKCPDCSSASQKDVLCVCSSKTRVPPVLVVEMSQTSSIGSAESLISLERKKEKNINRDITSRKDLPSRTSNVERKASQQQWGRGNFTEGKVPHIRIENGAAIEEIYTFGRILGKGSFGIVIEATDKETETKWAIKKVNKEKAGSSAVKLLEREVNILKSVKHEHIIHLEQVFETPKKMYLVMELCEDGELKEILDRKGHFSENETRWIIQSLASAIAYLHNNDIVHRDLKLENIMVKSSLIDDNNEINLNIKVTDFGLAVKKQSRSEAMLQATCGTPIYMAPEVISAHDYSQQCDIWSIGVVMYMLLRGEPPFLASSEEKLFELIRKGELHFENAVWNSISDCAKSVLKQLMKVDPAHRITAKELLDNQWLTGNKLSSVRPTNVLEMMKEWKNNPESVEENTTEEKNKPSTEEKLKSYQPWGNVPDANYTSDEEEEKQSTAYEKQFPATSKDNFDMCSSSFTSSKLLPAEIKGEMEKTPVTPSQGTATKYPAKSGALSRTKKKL
# GSK3beta inhib – inhibitors of human GSK3beta kinase | P49841 | GST-GSK3beta kinase, ADP-Glo luminescence, 60 min; hits give low values | activity score (negative = inhibition), % at 10 µM | hit rate 0.038% among 300,000;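 active = more than half of replicate wells score below -50%, meaning over 50% inhibition versus plate controls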;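 note: 0% = median DMSO wells and -100% = median GW8510 positive control wells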
#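 Assay system: GST-tagged human GSK3beta kinase, cell-free; Input: 1.6 ng GSK3beta; Medium: Tris/MgCl2 kinase buffer; Timing: 60 min enzyme reaction, room temperature; Signal: ADP-Glo luminescence quantifying ADP generated by kinase; Evaluation: score relative to plate controls; Benchmarks: DMSO neutral wells and GW8510 at 20 µM as positive.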
# Efflux pump inh – inhibitors of Candida antifungal efflux pumps expressed in yeast; S. cerevisiae Candida pump triplex, Nile Red efflux; AID 485275; inhibition, % at 10 µM; hit rate 0.44% among 330,000;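 active = plate passing quality check with inhibition over a set limit, or well fluorescence over plate mean plus 4 SD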;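 note: Nile Red retained in pooled yeast measured as flow cytometry median fluorescence; 0% = buffer negative control and 100% = Enniatin B positive control; higher means more Nile Red kept so more efflux inhibition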
# GSK3A inh – inhibitors of human GSK-3 alpha kinase. P49840. ADP-Glo luminescence, 60 min. inhibition, % at 10 µM. hit rate 0.1% among 320,000. AID 2650;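 active = more than half of replicates show inhibition above 20%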;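 note: GST-tagged GSK-3 alpha with peptide substrate and 25 µM ATP; 0% = DMSO neutral wells and 100% = GW8510 positive control wells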
# PolyA inh – yeast polyadenylation inhibition; S. cerevisiae SKY197-pL101 polyadenylation reporter, beta-gal luminescence; efflux-impaired pdr1/pdr3 knockout yeast; score 100 = 6 SD above DMSO; activity score, % at 12 µM; hit rate 0.02% among 300,000;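 active = lowest replicate activity score at least 50, where 100 means six control SD above control mean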;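 note: yeast exposed to compound for 9 h at 30 °C; higher score means more reporter readthrough which indicates perturbed polyadenylation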
# Yeast cmpd fluor – flagged as fluorescent in efflux inhibitor counter-screen. shares compounds with Efflux pump inh. S. cerevisiae AD/pABC3, compound fluorescence, flow cytometry. fluorescence ratio to DMSO, % at 10 µM. hit rate 4% among 1,700. AID 588517;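 active = fluorescence ratio to DMSO above its plate's cutoff, the plate mean ratio plus 5 SD, cut at about 210% in these data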;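 note: unstained yeast with no Nile Red so the signal is compound autofluorescence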
# CaMdr1 efflux inh – inhibitors of Candida albicans Mdr1 efflux pump | shares compounds with Efflux pump inh | S. cerevisiae AD/CaMDR1, Nile Red efflux, flow cytometry | inhibition, % at 10 µM | hit rate 1% among 1,700 | AID 588518; in the data active = inhibition above about 26%;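 note: 0% = DMSO vehicle and 100% = reference inhibitor; higher means more Nile Red retained so more efflux inhibition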
# Cdr2 pump inh – blocks the Candida albicans Cdr2 efflux pump in yeast; shares compounds with Efflux pump inh; hit rate 4% among 1,700; S. cerevisiae AD/CaCDR2, Nile Red retention, flow cytometry; Nile Red retention ratio vs DMSO, % at 10 µM; in the data active = Nile Red retention ratio vs DMSO above about 190%;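 note: higher ratio means more blocking of Cdr2 efflux of the dye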
# Cdr1 pump inh – Candida Cdr1 efflux pump inhibition; shares compounds with Efflux pump inh; S. cerevisiae AD/CaCDR1, Nile Red efflux, flow cytometry; inhibition, % at 10 µM; hit rate 1% among 1,700; AID 588522;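 active = inhibition above the screen-wide mean plus twice its standard deviation, cut at about 32% in these data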
# * marks the source's active call; other numbers are inactive results; · = no result given. Rows were chosen to be rich in hits. Some 0.6% of all compounds tested hit in one or more screens of this group.
SMILES,STK33 kinase inh,GSK3beta inhib,Efflux pump inh,GSK3A inh,PolyA inh,Yeast cmpd fluor,CaMdr1 efflux inh,Cdr2 pump inh,Cdr1 pump inh
O=C(Nc1ccc(S(=O)(=O)Nc2ccccn2)cc1)c1cccc(Br)c1,0,3,6.2*,-1,-1,100,0,87,0
Cc1cc(C)c2c(N)c(C(=O)NN3CC(=O)N(c4ccccc4F)CC3=O)sc2n1,-1,0,0.8*,0,-7,94,0,91,0
CCCCn1c(N)c(N(CCOC)C(=O)CN2C(=O)C3CCCCC3C2=O)c(=O)[nH]c1=O (stereo not drawn),0,·,0,-6,·,·,·,·,·
c1ccc2c(c1)Cc1cc(CN3CCOCC3)ccc1-2,-2,1,5.9*,0,-19,84,0,122,0
Cc1ccc(N2C(=O)N(CC(=O)Nc3ccc(C)cc3[N+](=O)[O-])C(=O)C2C)cc1 (stereo not drawn),-1,5,0,-1,-9,·,·,·,·
CCOC(=O)C1=C(C)Nc2ncnn2C1c1cccs1 (stereo not drawn),0,-14,0,·,-13,·,·,·,·
O=C(CN1CCN(S(=O)(=O)c2ccccc2F)CC1)Nc1ccccc1C(=O)c1ccccc1,1,0,0.5*,0,-9,111,0,98,0
O=C(N/N=C/c1c(O)ccc2ccccc12)Nc1ccccc1,0,-2,0,-7,5,·,·,·,·
CSc1ccccc1OCc1cc(C(=O)NCCc2nc(C)cc(C)n2)no1,·,1,·,·,6,·,·,·,·
CCOC(=O)c1ccc(N(C(=O)c2ccco2)C(C(=O)NC2CCCC2)c2ccncc2)cc1 (stereo not drawn),-1,2,0,0,-2,·,·,·,·
Cc1ccc(Cl)cc1N1CCN(c2cccc[n+]2C)CC1,2,-5,2.2*,3,15,95,0,92,0
Clc1ccc(-c2nnc(N3CCCC3)nn2)cc1,-1,-1,0,1,18,·,·,·,·
CCOC(=O)c1cc(C)n(Cc2cccc(OC)c2OC)c1C,0,3,0,1,-2,·,·,·,·
Cc1ccc(-n2c(C)c([N+](=O)[O-])c3ccc(O)c(CN(C)C)c32)cc1,-2,-3,0,5,-3,·,·,·,·
Cc1ccc(-n2c(Cc3cccs3)nnc2SCC(=O)Nc2ccc(F)c(F)c2)cc1,-2,3,0,1,2,100,0,95,0
CC(=O)c1cc(-c2ccccc2)n(CCC(=O)NC2CCCC2)c1C,-1,2,0,-1,9,·,·,·,·
O=C(c1ccoc1)N1CCC2(CC1)Oc1ccc(F)cc1C(=O)C21CC(c2ccc(Cl)cc2)=NO1 (stereo not drawn),0,1,5.5*,-1,-13,107,7,110,53*
CC(NC(=O)CCC1COc2ccccc2O1)c1ccccc1 (stereo not drawn),0,-4,0,0,10,·,·,·,·
COC(=O)CNC(=O)COC(=O)C(Cc1ccccc1)NC(=O)c1ccco1 (stereo not drawn),0,1,0,6,-2,·,·,·,·
CC(C)(C)c1ccc(-n2ncc3c2CCCC3NC(=O)c2cnccn2)cc1 (stereo not drawn),0,-4,0.5*,2,-5,107,0,98,0
COc1cc(C(C)=O)ccc1OCC(=O)Nc1ccc(Cl)c(S(=O)(=O)N2CCOCC2)c1,2,·,1.0*,13,·,97,0,94,0
N#C/C(=C/c1ccc(-c2ccc(S(N)(=O)=O)cc2)o1)c1nc2ccccc2s1,-3,·,2.6*,2,·,99,1,150,0
O=C(NCCCN1CCCC1=O)c1cncc(Br)c1,-1,-4,0,0,·,·,·,·,·
CCc1cc(=O)oc2cc(OC(C)C(=O)NCc3ccccn3)ccc12 (stereo not drawn),-1,-2,0,2,5,·,·,·,·
O=S(=O)(Nc1ccc(-c2ccc(N3CCOCC3)nn2)cc1)c1ccc(Cl)c(Cl)c1,·,-3,0.8*,·,-3,102,0,114,0
SMILES,STK33 kinase inh,GSK3beta inhib,Efflux pump inh,GSK3A inh,PolyA inh,Yeast cmpd fluor,CaMdr1 efflux inh,Cdr2 pump inh,Cdr1 pump inh
O=C(CN1N=C(c2ccccc2)CCC1=O)NCc1ccccc1,-1,-9,0,-3,4,·,·,·,·
S=C(NCCCN1CCOCC1)N1CCN(c2nc(-c3ccc(Cl)cc3)cs2)CC1,1,3,0,0,-6,·,·,·,·
CC1CCCC(C)N1C(=O)CN1c2cccc3cccc(c23)S1(=O)=O (stereo not drawn),-1,·,0,2,·,·,·,·,·
Cc1ccc(S(=O)(=O)Nc2cccc(-c3ccc(N4CCCCCC4)nn3)c2)cc1C,-1,3,0,-4,5,·,·,·,·
Cc1ccccc1C(=O)NC(=S)Nc1ccc2[nH]c(=O)[nH]c2c1,0,0,0,-2,0,·,·,·,·
CCOC(=O)/C=C1\CN(C(C)c2ccccc2)S(=O)(=O)c2ccccc21 (stereo not drawn),-1,-5,0,-3,22,·,·,·,·
COc1ccc(CN(CC2CCC(C(=O)O)CC2)C(=S)Nc2cc(C)cc(C)c2)cc1 (stereo not drawn),0,1,0,-3,-7,·,·,·,·
O=C(Nc1nc2ccccc2s1)c1ccc(OCC2CCCO2)cc1 (stereo not drawn),0,-2,0,0,15,·,·,·,·
CCOC(=O)N1CCN(C(=S)NC(=O)c2ccc(F)c(F)c2)CC1,0,2,1.6*,-4,7,95,0,104,0
CCOC(=O)c1nn(-c2ccc(OCC)cc2)c(C)c1C(C)=O,1,-1,1.8*,-1,2,108,0,98,0
Cc1ccc2nc(SCC(=O)N3CCN(C(=O)c4ccco4)CC3)[nH]c2c1,0,2,-4,1,0,·,·,·,·
O=C(NCc1ccc(F)cc1)C1CCCN(S(=O)(=O)c2ccc(-n3cnnn3)cc2)C1 (stereo not drawn),-1,-7,0,-1,2,·,·,·,·
COc1ccc(C(=O)/C=C/c2ccc(O)cc2)c(O)c1C/C=C(\C)CCC=C(C)C,·,·,1.3*,·,·,109,0,116,0
COc1cc([N+](=O)[O-])ccc1NC(=O)NN1CCN(C)CC1,-2,-1,5.3*,-3,1,84,0,93,0
COc1ccc(-c2nc(Cn3c(SCc4cccc(F)c4)nc4ccncc43)c(C)o2)cc1OC,1,0,0.5*,-1,0,108,1,106,0

# Screens as filed in PubChem.
